# Assay results reported in PMC6510378 (Clinical and Translational Science, 2019).
# Tests used:
# MAD study part 2 = type: in vivo, human
# Summary of the method: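 Healthy young non-Japanese adults, open-label oral dosing. 0.7 or 2 mg was given as a single dose on day 1, then after a 6-day washout once daily. 0.4 mg was given once daily on days 1–14. 0.2 mg followed a 3 mg loading dose on day 1, days 2–14. PK doses were given fasted 10 h, with no food for 4 h. Plasma drug was measured by validated HPLC-MS/MS, with below-limit values set to zero. AUClast was reported where AUCinf was not calculable.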
# human 11β‐HSD1 = details: competitive binding; ref Internal study reports 3662‐PH‐0001 and 3662‐PH‐0001‐0004; cited from earlier work
# 4-week toxicology = type: in vivo; details: 4-week toxicology data, most sensitive species (rat)
# [1] = MAD part 2, day 1 single dose 0.7 mg, young non-Japanese, n=6
# [2] = MAD part 2, day 1 single dose 2 mg, young non-Japanese, n=2
# [3] = MAD part 2, last day of q.d. 14 days 0.4 mg, young non-Japanese, n=2
# [4] = MAD part 2, last day of q.d. 14 days 0.4 mg, young non-Japanese, n=4
# [5] = MAD part 2, last day of q.d. 14 days 0.7 mg, young non-Japanese, n=1
# [6] = MAD part 2, last day of q.d. 14 days 0.7 mg, young non-Japanese, n=6
# [7] = MAD part 2, last day of q.d. 14 days 2 mg, young non-Japanese, n=4
# [8] = MAD part 2, last day of q.d. 14 days 2 mg, young non-Japanese, n=5
smiles,measurement,setting,value
Cn1c(-c2ccc(C(N)=O)cc2F)nnc1C(C)(C)Oc1c(F)cc(Cl)cc1F [ASP3662],steady state after 14 days of q.d. dosing,"MAD study part 2; 0.2 and 0.4 mg, despite 3‐mg loading dose in 0.2‐mg group",not fully reached
same,"AUCinf (AUClast values presented, footnote a), Mean (SD)",MAD study part 2; [1],0.2437 (0.4421) ng·hour/mL
same,"AUCinf (AUClast values presented, footnote a), Median",MAD study part 2; [1],0.01242 ng·h/mL
same,"AUCinf (AUClast values presented, footnote a), Min–max",MAD study part 2; [1],0 to 1.11 ng·h/mL
same,"CL/F, Mean (SD)",MAD study part 2; [2],42.21 (6.917) L/hour
same,"CL/F, Median",MAD study part 2; [2],42.21 L/h
same,"CL/F, Min–max",MAD study part 2; [2],37.3 to 47.1 L/h
same,"VzF, Mean (SD)",MAD study part 2; [2],"5,472 (1,378) L"
same,"VzF, Median",MAD study part 2; [2],"5,472 L"
same,"VzF, Mean (SD)",MAD study part 2; [3],"2,516 (45.89) L"
same,"VzF, Median",MAD study part 2; [3],"2,516 L"
same,"VzF, Min–max",MAD study part 2; [3],"2,484–2,549 L"
same,"CL/F, Mean (SD)",MAD study part 2; [4],10.83 (0.7639) L/hour
same,"CL/F, Median",MAD study part 2; [4],10.83 L/h
same,"CL/F, Min–max",MAD study part 2; [4],9.90 to 11.8 L/h
same,"Ctrough, Mean (SD)",MAD study part 2; [4],1.072 (0.1719) ng/mL
same,"Ctrough, Median",MAD study part 2; [4],1.053 ng/mL
same,"Ctrough, Min–max",MAD study part 2; [4],0.918 to 1.26 ng/mL
same,"VzF, Mean (SD)",MAD study part 2; [5],"3,677 (NC) L"
same,"VzF, Median",MAD study part 2; [5],"3,677 L"
same,"VzF, Min–max",MAD study part 2; [5],"3,677–3,677 L"
same,"CL/F, Mean (SD)",MAD study part 2; [6],11.44 (2.349) L/hour
same,"CL/F, Median",MAD study part 2; [6],11.34 L/h
same,"CL/F, Min–max",MAD study part 2; [6],7.45 to 14.2 L/h
same,"Ctrough, Mean (SD)",MAD study part 2; [6],1.389 (0.3190) ng/mL
same,"Ctrough, Median",MAD study part 2; [6],1.234 ng/mL
same,"Ctrough, Min–max",MAD study part 2; [6],1.10 to 1.83 ng/mL
same,"VzF, Mean (SD)",MAD study part 2; [7],"1,231 (547.6) L"
same,"VzF, Median",MAD study part 2; [7],"1,165 L"
same,"VzF, Min–max",MAD study part 2; [7],"715–1,880 L"
same,"CL/F, Mean (SD)",MAD study part 2; [8],9.41 (1.208) L/hour
same,"CL/F, Median",MAD study part 2; [8],9.139 L/h
same,"CL/F, Min–max",MAD study part 2; [8],8.23 to 11.4 L/h
same,"Ctrough, Mean (SD)",MAD study part 2; [8],3.493 (1.166) ng/mL
same,"Ctrough, Median",MAD study part 2; [8],3.437 ng/mL
same,"Ctrough, Min–max",MAD study part 2; [8],1.80 to 5.03 ng/mL
same,Ki,human 11β‐HSD1,5.3 nM
same,maximum recommended starting dose derived from the no observed adverse effect level,4-week toxicology,10 mg
